The values below come from ChEMBL document CHEMBL2380216, “Design and selection parameters to accelerate the discovery of novel central nervous system positron emission tomography (PET) ligands and their application in the development of a novel phosphodiesterase 2A PET ligand” (J Med Chem, 2013).

Activity calls are given as the source filed them. The calls are words filed in the database; no cut-off is given here.

Data set [1] in a line: Apparent permeability across apical to basolateral side in dog RRCK cells. It counts as ADME, cell-based, Canis lupus familiaris, MDCKII-LE. The note with it: MDCK.
Data set [2] in a line: Drug uptake in cynomolgus monkey skull at 215 MBq, iv measured for 90 mins by PET analysis. In kind it is ADME, organism-based, Macaca fascicularis. The note with it: in vivo, 1.5 h. The procedure, abridged:
(§1)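 Male cynomolgus monkeys (n=2, 5–6 years) were fasted overnight and given ketamine 10 mg/kg IM plus glycopyrrolate 0.01 mg/kg IM. They were intubated and maintained under isoflurane (1.5−2.0% in O2). The radiotracer was given as an IV saphenous bolus targeting 37 MBq/kg. A 57Co transmission scan provided attenuation/scatter correction. A 90 min dynamic acquisition was binned into 16 frames (5×1, 5×5, 6×10 min).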

Data set [3] can be described thus: Drug uptake in cynomolgus monkey caudate nucleus at 215 MBq, iv measured for 90 mins by PET analysis. It counts as ADME, organism-based, Macaca fascicularis. The note with it: in vivo, 1.5 h. Summed up:
as §1

A short description of data set [4]: Drug uptake in cynomolgus monkey cerebellum at 215 MBq, iv measured for 90 mins by PET analysis. In kind it is ADME, organism-based, Macaca fascicularis. The note with it: in vivo, 1.5 h. The procedure, abridged:
as §1

In data set [5] the test system is Putamen. Put plainly: Drug uptake in cynomolgus monkey putamen at 215 MBq, iv measured for 90 mins by PET analysis. It counts as ADME, organism-based, Macaca fascicularis. Particulars: in vivo, 1.5 h. Summed up: as §1
Data set [6] is described as follows: Ratio of total drug level in brain to plasma in Wistar Han rat at 1 mg/kg, iv after 2 hrs. On the set-up: dose 1 mg/kg, route intravenous. It counts as ADME, organism-based. The procedure, abridged:
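Wistar-Han rats received a single 1 mg/kg IV dose. Total drug levels in brain and plasma were determined from pharmacokinetics over 0−2 h post-dose and expressed as a ratio.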

Data set [7] can be described thus: Fraction unbound in human plasma. It counts as ADME, cell-free.
The nature of data set [8]: Fraction unbound in rat brain. In kind it is ADME, tissue-based.
Data set [9] in a line: Fraction unbound in rat plasma. In kind it is ADME, cell-free.
Data set [10] deals with 3',5'-cyclic-AMP phosphodiesterase 4D (Homo sapiens, UniProt Q08499). Put plainly: Inhibition of PDE4D (unknown origin).
Chain of 3',5'-cyclic-AMP phosphodiesterase 4D (Q08499 whole entry): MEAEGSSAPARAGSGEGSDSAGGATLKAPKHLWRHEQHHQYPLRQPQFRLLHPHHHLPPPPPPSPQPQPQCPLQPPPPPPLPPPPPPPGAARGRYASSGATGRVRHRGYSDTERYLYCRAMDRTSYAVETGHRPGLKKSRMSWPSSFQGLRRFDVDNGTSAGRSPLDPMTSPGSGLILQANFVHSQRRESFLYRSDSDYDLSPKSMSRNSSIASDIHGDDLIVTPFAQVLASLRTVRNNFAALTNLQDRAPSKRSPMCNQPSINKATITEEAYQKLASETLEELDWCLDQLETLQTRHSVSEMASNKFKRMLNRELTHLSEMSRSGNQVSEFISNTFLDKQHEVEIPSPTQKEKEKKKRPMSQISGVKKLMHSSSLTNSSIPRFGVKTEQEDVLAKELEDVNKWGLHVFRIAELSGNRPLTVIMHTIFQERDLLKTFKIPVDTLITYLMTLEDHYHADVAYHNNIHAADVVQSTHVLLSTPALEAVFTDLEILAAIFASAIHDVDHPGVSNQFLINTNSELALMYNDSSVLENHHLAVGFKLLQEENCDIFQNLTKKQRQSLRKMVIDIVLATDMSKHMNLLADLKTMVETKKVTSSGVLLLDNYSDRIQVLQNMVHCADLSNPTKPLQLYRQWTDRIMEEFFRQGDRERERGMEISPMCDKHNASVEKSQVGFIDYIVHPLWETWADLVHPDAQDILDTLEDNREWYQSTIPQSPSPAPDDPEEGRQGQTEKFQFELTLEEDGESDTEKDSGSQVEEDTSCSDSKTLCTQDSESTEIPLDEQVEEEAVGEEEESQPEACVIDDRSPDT
For data set [11], the target named is cGMP-inhibited 3',5'-cyclic phosphodiesterase 3A (Homo sapiens, UniProt Q14432). The experiment in a line: Inhibition of PDE3A (unknown origin).
Chain of cGMP-inhibited 3',5'-cyclic phosphodiesterase 3A (Q14432 whole entry): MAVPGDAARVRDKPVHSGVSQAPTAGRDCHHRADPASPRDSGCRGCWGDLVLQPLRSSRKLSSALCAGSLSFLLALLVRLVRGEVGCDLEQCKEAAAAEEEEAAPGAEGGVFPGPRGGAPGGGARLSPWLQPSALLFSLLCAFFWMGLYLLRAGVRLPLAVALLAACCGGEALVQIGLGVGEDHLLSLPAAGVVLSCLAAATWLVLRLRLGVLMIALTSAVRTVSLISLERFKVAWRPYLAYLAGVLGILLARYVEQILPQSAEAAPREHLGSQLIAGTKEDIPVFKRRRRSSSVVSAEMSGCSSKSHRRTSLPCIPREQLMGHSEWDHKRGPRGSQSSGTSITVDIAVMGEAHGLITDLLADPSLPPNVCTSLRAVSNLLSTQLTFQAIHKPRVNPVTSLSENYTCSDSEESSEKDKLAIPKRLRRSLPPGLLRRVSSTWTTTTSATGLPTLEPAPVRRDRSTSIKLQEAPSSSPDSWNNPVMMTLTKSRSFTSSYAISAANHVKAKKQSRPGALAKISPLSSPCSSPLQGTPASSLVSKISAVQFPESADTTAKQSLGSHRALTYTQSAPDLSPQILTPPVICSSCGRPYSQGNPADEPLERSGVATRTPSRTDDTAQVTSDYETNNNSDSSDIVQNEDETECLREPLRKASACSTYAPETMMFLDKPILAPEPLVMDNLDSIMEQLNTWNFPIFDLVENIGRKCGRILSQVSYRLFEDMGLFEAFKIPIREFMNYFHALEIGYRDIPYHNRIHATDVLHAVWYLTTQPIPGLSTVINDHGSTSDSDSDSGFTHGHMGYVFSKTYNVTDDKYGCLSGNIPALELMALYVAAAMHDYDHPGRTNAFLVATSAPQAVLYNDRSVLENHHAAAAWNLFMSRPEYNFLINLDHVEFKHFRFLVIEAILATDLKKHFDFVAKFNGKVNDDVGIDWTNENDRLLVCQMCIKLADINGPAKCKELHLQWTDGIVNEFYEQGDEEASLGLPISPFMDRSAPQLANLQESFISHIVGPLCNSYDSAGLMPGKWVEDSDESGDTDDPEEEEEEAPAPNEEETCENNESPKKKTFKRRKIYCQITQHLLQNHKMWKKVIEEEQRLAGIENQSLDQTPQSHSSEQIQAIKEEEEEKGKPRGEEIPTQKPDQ
Data set [12] deals with High affinity cAMP-specific and IBMX-insensitive 3',5'-cyclic phosphodiesterase 8B (Homo sapiens, UniProt O95263). Put plainly: Inhibition of PDE8B (unknown origin).
Chain of High affinity cAMP-specific and IBMX-insensitive 3',5'-cyclic phosphodiesterase 8B (O95263 whole entry): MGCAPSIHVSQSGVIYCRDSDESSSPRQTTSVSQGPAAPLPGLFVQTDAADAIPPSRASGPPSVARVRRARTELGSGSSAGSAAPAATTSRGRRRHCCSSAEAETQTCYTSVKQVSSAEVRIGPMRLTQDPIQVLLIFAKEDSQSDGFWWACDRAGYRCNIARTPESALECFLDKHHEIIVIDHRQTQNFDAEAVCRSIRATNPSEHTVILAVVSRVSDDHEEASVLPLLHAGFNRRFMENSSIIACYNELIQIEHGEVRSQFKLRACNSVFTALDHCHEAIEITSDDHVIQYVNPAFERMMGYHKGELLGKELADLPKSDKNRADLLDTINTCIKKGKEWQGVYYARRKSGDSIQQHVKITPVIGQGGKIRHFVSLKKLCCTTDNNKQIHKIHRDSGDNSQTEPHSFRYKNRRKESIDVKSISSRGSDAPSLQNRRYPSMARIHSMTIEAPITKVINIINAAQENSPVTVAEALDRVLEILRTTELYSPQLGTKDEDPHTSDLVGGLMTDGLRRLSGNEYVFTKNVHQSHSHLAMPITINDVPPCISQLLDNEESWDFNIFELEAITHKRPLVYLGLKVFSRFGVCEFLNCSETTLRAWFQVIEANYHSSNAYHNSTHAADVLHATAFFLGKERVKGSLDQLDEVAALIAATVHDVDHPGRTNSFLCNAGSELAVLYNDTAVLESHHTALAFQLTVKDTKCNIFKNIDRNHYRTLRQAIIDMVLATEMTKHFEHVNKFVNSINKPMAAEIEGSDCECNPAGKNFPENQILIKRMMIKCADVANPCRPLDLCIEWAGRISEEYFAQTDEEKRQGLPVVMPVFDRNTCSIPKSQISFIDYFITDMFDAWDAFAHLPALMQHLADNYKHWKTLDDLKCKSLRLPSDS
Data set [13] relates to Cynomolgus monkey. The experiment in a line: Binding affinity to PDE2A in cynomolgus monkey striatum at 215 MBq, iv measured for 90 mins by PET analysis. In kind it is functional, organism-based. The note with it: Macaca fascicularis, 215 M, tested as the 18F-labelled form. Summed up: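 Two male cynomolgus monkeys, 5–6 years old, were fasted overnight and premedicated with ketamine (10 mg/kg IM) and glycopyrrolate (0.01 mg/kg IM). They were then intubated and kept under isoflurane (1.5−2.0% in oxygen). Tracer was an IV bolus via the saphenous vein, targeting 37 MBq/kg. A 90 min dynamic scan followed. Striatal binding potential was derived by a simplified reference tissue model, with cerebellum as the reference region.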

The target of data set [14] is 3',5'-cyclic-AMP phosphodiesterase 7B (Homo sapiens, UniProt Q9NP56). The experiment in a line: Inhibition of PDE7B (unknown origin).
The target in data set [15] is cGMP-dependent 3',5'-cyclic phosphodiesterase (Homo sapiens, UniProt O00408). The experiment in a line: Inhibition of full length recombinant human PDE2A expressed in Sf21 cells using [3H]-cGMP as substrate by scintillation proximity assay.
Data set [16] has as its target cGMP-specific 3',5'-cyclic phosphodiesterase (Homo sapiens, UniProt O76074). Put plainly: Inhibition of PDE5A (unknown origin).
The target of data set [17] is cAMP and cAMP-inhibited cGMP 3',5'-cyclic phosphodiesterase 10A (Homo sapiens, UniProt Q9Y233). Put plainly: Inhibition of PDE10A (unknown origin).
Chain of cAMP and cAMP-inhibited cGMP 3',5'-cyclic phosphodiesterase 10A (Q9Y233 whole entry): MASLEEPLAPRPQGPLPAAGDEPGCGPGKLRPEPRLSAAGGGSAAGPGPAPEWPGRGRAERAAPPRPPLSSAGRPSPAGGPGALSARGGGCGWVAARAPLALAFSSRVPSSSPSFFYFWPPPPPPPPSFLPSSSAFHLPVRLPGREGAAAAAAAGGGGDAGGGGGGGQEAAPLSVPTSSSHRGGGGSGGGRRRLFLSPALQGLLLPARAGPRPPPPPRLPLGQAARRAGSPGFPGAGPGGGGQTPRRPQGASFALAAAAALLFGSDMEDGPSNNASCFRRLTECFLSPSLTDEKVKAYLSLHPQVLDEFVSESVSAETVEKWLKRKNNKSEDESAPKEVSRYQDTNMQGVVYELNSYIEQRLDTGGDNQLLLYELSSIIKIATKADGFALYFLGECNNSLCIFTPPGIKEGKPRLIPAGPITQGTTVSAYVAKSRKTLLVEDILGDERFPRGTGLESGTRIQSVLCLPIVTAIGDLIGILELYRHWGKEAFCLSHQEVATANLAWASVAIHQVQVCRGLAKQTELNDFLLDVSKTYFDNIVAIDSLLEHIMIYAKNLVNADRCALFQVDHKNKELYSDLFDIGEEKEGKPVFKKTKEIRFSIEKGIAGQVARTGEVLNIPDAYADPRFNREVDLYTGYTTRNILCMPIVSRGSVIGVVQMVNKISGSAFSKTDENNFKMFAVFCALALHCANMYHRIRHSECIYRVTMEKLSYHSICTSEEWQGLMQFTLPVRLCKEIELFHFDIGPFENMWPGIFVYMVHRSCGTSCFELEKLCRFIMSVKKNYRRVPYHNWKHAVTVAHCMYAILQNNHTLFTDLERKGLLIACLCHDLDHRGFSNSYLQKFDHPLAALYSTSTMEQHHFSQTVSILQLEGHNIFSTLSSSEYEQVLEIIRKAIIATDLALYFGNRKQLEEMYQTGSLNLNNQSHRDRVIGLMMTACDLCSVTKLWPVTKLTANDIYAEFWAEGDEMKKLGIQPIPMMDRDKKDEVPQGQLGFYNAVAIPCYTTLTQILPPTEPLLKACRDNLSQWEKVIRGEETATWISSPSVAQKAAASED
Data set [18] deals with High affinity cGMP-specific 3',5'-cyclic phosphodiesterase 9A (Homo sapiens, UniProt O76083). The experiment in a line: Inhibition of PDE9A (unknown origin).
Chain of High affinity cGMP-specific 3',5'-cyclic phosphodiesterase 9A (O76083 whole entry): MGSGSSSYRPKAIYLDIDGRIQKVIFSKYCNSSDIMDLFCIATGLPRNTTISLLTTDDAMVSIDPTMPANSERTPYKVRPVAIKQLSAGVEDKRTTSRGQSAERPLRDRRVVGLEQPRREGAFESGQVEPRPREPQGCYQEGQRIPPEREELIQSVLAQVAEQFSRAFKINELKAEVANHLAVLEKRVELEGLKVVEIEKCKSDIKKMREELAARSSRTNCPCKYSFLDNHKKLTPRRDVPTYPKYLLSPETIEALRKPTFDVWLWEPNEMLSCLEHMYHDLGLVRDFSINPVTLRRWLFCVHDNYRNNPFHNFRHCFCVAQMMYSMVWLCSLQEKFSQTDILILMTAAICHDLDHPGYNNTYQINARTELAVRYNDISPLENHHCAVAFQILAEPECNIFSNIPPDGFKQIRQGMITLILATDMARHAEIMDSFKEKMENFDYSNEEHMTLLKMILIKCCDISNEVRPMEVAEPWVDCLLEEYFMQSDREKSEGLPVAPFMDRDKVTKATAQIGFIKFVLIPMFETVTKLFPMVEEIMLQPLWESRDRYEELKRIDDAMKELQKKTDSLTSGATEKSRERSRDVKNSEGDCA
Data set [19] has as its target Dual specificity calcium/calmodulin-dependent 3',5'-cyclic nucleotide phosphodiesterase 1B (Homo sapiens, UniProt Q01064). The experiment in a line: Inhibition of PDE1B (unknown origin).

Chain of Dual specificity calcium/calmodulin-dependent 3',5'-cyclic nucleotide phosphodiesterase 1B (Q01064 whole entry): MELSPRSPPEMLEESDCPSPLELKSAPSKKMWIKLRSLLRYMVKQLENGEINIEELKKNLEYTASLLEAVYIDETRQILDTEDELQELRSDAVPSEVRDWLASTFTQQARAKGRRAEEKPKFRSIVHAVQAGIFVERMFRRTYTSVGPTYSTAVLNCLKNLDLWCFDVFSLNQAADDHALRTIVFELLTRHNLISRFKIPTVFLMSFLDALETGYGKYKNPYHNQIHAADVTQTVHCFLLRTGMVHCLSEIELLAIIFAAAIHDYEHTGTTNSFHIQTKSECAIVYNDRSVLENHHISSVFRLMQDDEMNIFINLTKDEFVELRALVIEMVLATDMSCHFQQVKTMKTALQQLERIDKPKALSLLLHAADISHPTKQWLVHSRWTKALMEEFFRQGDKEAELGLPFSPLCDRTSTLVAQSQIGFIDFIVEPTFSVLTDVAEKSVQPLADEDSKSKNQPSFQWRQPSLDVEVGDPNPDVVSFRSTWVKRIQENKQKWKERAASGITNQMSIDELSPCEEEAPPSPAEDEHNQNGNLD

As for `Cn1ncc(-c2nn(C)c3ncnc(N4CCC4)c23)c1-c1ccc(C(F)(F)F)cc1`, the apparent permeability from apical to basolateral (Papp A→B) in [1] was 21.5 ×10⁻⁶ cm/s.

As for `Cc1nc(-c2cnn(C)c2-c2ccc(C(F)(F)F)cc2)c2c(N3CC([18F])C3)ncnn12`, the Drug uptake entry in data set [2] is given as “Not Active”; in data set [3], “Active”; in [4], “Active”; in data set [5] it was “Active”.

In the case of `COc1ccc(-c2c(-c3nc(C)n4ncnc(N5CCC5)c34)cnn2C)c(C)c1`, the Kp at 2 h in data set [6] (Wistar Han, brain and plasma, read-out: BPR) came out at 0.34. Moreover, the fraction unbound in data set [7] worked out at 0.23; in data set [8], 0.17; in data set [9] it was 0.29. In addition, the apparent permeability from apical to basolateral (Papp A→B) in data set [1] turned out to be 42 ×10⁻⁶ cm/s.

As for `Cc1nc(-c2cnn(C)c2-c2ccc(C(F)(F)F)cc2)c2c(N3CC(F)C3)ncnn12`, the IC50 in data set [10] is over 30 µM; in data set [11], over 30 µM; in data set [12], over 10 µM; in data set [14], 12 µM; in data set [15] it was 0.00053 µM; in data set [16], 26 µM. For the same molecule, the IC50 in data set [17] is 3.9 µM; in data set [18], over 10 µM; in data set [19], over 30 µM. The BPR in data set [6] (brain, 2 h) is reported as 1.56. Also, the fraction unbound in data set [7] came to 0.17; in [8] it was 0.077; in data set [9] it was 0.24. Besides, the result in [13] was Active. Further, the Papp A→B in data set [1] is 21 ×10⁻⁶ cm/s.
